Consider two compounds from ChEMBL document CHEMBL1152377, “[(11)C]PR04.MZ, a promising DAT ligand for low concentration imaging: Synthesis, efficient (11)C-O-methylation and initial small animal PET studies” (Bioorg Med Chem Lett, 2009).

Data set [1] deals with Striatum. In words: Drug uptake in Sprague-Dawley rat striatum assessed per cm'3 at 37 MBq, iv treated 45 mins after DAT inhibitor GBR-12909 challenge measured after 15 mins. It is filed as ADME, organism-based. The following applies: in vivo, 0.25 h. An outline of the steps:
(§1)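 This was the same rat after its baseline scan. It was pretreated with 1.5 mg/kg GBR12909 45 min before a second 37 MBq tracer injection, and dynamic PET acquisition ran 60 min from injection. Striatal uptake was given as %ID per cm³ for the 15, 30 and 60 min time-frames.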

The nature of data set [2]: Ratio of drug uptake in striatum to cerebellum of Sprague-Dawley rat at 37 MBq, iv treated 45 mins after DAT inhibitor GBR-12909 challenge measured after 60 mins. The class given is ADME, organism-based. The following applies: in vivo, 1 h. The method in brief:
(§2)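 Same male Sprague–Dawley rat, rescanned after baseline. GBR12909 1.5 mg/kg given 45 min before a second 37 MBq tracer dose. Dynamic acquisition for 60 min, started at injection. Read-out is the striatum/cerebellum radioactivity-concentration ratio at the 15, 30 and 60 min time frames.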

For data set [3], the system named is Striatum. Briefly: Drug uptake in Sprague-Dawley rat striatum assessed per cm'3 at 37 MBq, iv treated 45 mins after DAT inhibitor GBR-12909 challenge measured after 60 mins. It is filed as ADME, organism-based. The following applies: in vivo, 1 h. The method in brief: as §1
The test system of data set [4] is Striatum. In words: Drug uptake in Sprague-Dawley rat striatum assessed per cm'3 at 37 MBq, iv after 4 mins. The class given is ADME, organism-based. The following applies: in vivo.
Data set [5] in a line: Ratio of drug uptake in striatum to cerebellum of Sprague-Dawley rat at 37 MBq, iv after 15 mins. It is filed as ADME, organism-based. The following applies: in vivo, 0.25 h. The method in brief:
(§3)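 Male Sprague–Dawley rat, baseline small-animal PET. Tracer given at 37 MBq (1 mCi), specific activity 67 GBq/µmol. Full dynamic scan for 60 min, acquisition starting with tracer injection. Read-out is the striatum/cerebellum radioactivity-concentration ratio, taken at the 15, 30 and 60 min time frames.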

Data set [6] can be described thus: Ratio of drug uptake in striatum to cerebellum of Sprague-Dawley rat at 37 MBq, iv treated 45 mins after DAT inhibitor GBR-12909 challenge measured after 30 mins. The class given is ADME, organism-based. The following applies: in vivo, 0.5 h. The method in brief: as §2
The test system of data set [7] is Striatum. Briefly: Drug uptake in Sprague-Dawley rat striatum assessed per cm'3 at 37 MBq, iv treated 45 mins after DAT inhibitor GBR-12909 challenge measured after 30 mins. It is filed as ADME, organism-based. The following applies: in vivo, 0.5 h. An outline of the steps:
as §1

The subject of data set [8] is Striatum. In words: Drug uptake in Sprague-Dawley rat striatum assessed as reduction of striatal binding potential at 37 MBq, iv treated 45 mins after DAT inhibitor GBR-12909 challenge measured after 15 mins. The class given is ADME, organism-based. The arrangement: scale not given: the % may be the effect or the level left. The following applies: in vivo, 0.25 h. The method in brief: (§4)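 The same animal then received 1.5 mg/kg GBR12909 45 min before a second 37 MBq dose, followed by another 60 min scan. Striatal binding potential was read for the 15, 30 and 60 min time-frames, and the reduction was expressed in %.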

Data set [9] relates to Striatum. In words: Drug uptake in Sprague-Dawley rat striatum assessed as reduction of striatal binding potential at 37 MBq, iv treated 45 mins after DAT inhibitor GBR-12909 challenge measured after 60 mins. The class given is ADME, organism-based. The arrangement: scale not given: the % may be the effect or the level left. The following applies: in vivo, 1 h. The method in brief:
as §4

Data set [10] relates to Striatum. Briefly: Drug uptake in Sprague-Dawley rat striatum assessed as reduction of striatal binding potential at 37 MBq, iv treated 45 mins after DAT inhibitor GBR-12909 challenge measured after 30 mins. The class given is ADME, organism-based. The arrangement: scale not given: the % may be the effect or the level left. The following applies: in vivo, 0.5 h. An outline of the steps: as §4

Data set [11] concerns Striatum. Briefly: Drug uptake in Sprague-Dawley rat striatum assessed per cm'3 at 37 MBq, iv after 15 mins. It is filed as ADME, organism-based. The following applies: in vivo, 0.25 h. The method in brief:
(§5)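 Baseline small-animal PET in one male Sprague–Dawley rat: 37 MBq (1 mCi) tracer injected, and full dynamic acquisition started at injection and ran 60 min. Images were reconstructed and coregistered with MRI. Striatal uptake was given as %ID per cm³ for the 15, 30 and 60 min time-frames.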

The nature of data set [12]: Ratio of drug uptake in striatum to cerebellum of Sprague-Dawley rat at 37 MBq, iv after 30 mins. It is filed as ADME, organism-based. The following applies: in vivo, 0.5 h. An outline of the steps:
as §3

Data set [13] deals with Striatum. In words: Drug uptake in Sprague-Dawley rat striatum assessed per cm'3 at 37 MBq, iv after 60 mins. The class given is ADME, organism-based. The following applies: in vivo, 1 h. An outline of the steps:
as §5

Data set [14] can be described thus: Ratio of drug uptake in striatum to cerebellum of Sprague-Dawley rat at 37 MBq, iv after 60 mins. The class given is ADME, organism-based. The following applies: in vivo, 1 h. An outline of the steps: as §3
The subject of data set [15] is Striatum. In words: Drug uptake in Sprague-Dawley rat striatum assessed per cm'3 at 37 MBq, iv after 30 mins. The class given is ADME, organism-based. The following applies: in vivo, 0.5 h. An outline of the steps: as §5
Data set [16] can be described thus: Ratio of drug uptake in striatum to cerebellum of Sprague-Dawley rat at 37 MBq, iv treated 45 mins after DAT inhibitor GBR-12909 challenge measured after 15 mins. The class given is ADME, organism-based. The following applies: in vivo, 0.25 h. The method in brief: as §2
Data set [17] deals with Sodium-dependent dopamine transporter (Homo sapiens, UniProt Q01959). In words: Inhibition of human dopamine transporter.
Chain of Sodium-dependent dopamine transporter (Q01959 whole entry): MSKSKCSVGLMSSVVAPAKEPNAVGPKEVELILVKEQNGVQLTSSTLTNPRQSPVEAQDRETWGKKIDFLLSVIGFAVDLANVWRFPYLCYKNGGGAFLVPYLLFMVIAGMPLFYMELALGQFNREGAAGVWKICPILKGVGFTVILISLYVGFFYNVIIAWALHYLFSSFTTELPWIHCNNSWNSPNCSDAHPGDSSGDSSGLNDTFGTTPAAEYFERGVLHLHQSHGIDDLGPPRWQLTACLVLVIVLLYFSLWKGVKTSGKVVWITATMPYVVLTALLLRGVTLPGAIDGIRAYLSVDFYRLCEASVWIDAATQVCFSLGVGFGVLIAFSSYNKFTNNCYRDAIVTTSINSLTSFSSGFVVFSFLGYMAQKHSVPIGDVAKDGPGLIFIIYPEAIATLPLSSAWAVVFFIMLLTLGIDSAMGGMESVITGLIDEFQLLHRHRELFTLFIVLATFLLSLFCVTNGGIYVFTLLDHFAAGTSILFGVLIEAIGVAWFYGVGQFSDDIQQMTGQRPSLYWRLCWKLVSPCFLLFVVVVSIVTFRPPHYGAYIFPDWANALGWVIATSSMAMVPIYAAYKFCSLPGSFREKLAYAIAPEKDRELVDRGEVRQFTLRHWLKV

Regarding `Cc1ccc([C@H]2C[C@@H]3CC[C@H]([C@H]2C(=O)O[11CH3])N3CC#CCF)cc1`, the Activity in data set [1] came out at 2.1 %ID; in data set [3] it was 1.2 %ID; in data set [7], 1.6 %ID; in [8] it was 32%; in data set [9] it was 57%; in data set [10] it was 41%. Besides, the Activity in [11] was found to be 2 %ID; in data set [13], 2.1 %ID; in data set [15] it was 2.1 %ID. Besides, the Ratio came to 1.61 in [2]; 2.4 in data set [5]; 1.67 in data set [6]; 3.6 in [12]; 5 in [14]; 1.25 in data set [16]. This compound yielded a Drug uptake in [4] of 2.22%.

As a reminder, the IC50 is the concentration needed to halve the response being measured. Take `COC(=O)[C@H]1[C@@H](c2ccc(C)cc2)C[C@@H]2CC[C@H]1N2CC#CCF`: the midpoint of inhibition in data set [17], the IC50, lay at 3 nM.
